The nature of data set [1]: Diffusion and permeability studies. The format is in vitro ADME. The note with it: after 480 min, PBS pH 6.8, 37 °C, NAR 50 mg/mL in donor.
Data set [2] is described as follows: Pharmacokinetic study after oral administration. The data set is classed as in vivo, Wistar rats. The conditions noted are these: male, Wistar, rat, plasma, 50 mg/kg. The essentials:
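Male Wistar rats (220–250 g, 10–12 weeks) were fasted overnight with water ad libitum (n = 6/group). They were dosed orally with the compound as a 0.5% w/v Na-CMC suspension or DES formulation. Retro-orbital blood was drawn at 0, 0.5, 2, 4, 6, 8, 12 and 24 h. Plasma was precipitated with acetonitrile (1:3) and assayed by isocratic C18 HPLC-DAD at 283 nm. Parameters came from PK software; mean ± SD.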

The conditions of data set [3]: cited from earlier work.

The values below come from paper PMC10099425 (ACS Omega, 2023).

Structures are written as SMILES.

Consider `C[C@@H]1O[C@@H](O[C@H]2[C@H](Oc3cc(O)c4c(c3)O[C@H](c3ccc(O)cc3)CC4=O)O[C@H](CO)[C@@H](O)[C@@H]2O)[C@H](O)[C@H](O)[C@H]1O` [NAR (pure), 4′,5,7-trihydroxyflavanone 7-rhamnoglucoside], for which the “amount of NAR diffused” value in data set [1] was determined as 30.78 ± 3.4 % w/v. Further, in data set [2], the area under the curve AUC(0-t) was 226 ± 4.2 ng·h/mL, the Cmax came out at 31.2 ± 2.3 ng/mL, the MRT came out at 6.46 ± 1.7 h and the Tmax is 4.1 ± 0.6 h. In addition, in data set [2], the half-life was 206 ± 66 min. Besides, in data set [3], the elimination half-life was 3.64 ± 3.0 h.
